How the values were obtained:
[1] = molecular target: Cyclin-dependent kinase 1/cyclin B1 (Homo sapiens, UniProt P06493); assay: Inhibition of recombinant CDK1/cyclin B (unknown origin) using histone H1 as substrate in presence of [gamma-33P]ATP; format: protein-complex assay
[2] = molecular target: Maternal embryonic leucine zipper kinase (Homo sapiens) (UniProt Q14680); assay: Inhibition of recombinant MELK (unknown origin) assessed as residual activity using [gamma-33P]ATP as substrate at 1 uM
Outline: (§1)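 Selectivity panel run under previously published conditions. Screened at 1 μM in duplicate. Reactions started with [γ-33P]ATP (800 cpm/pmol) at 5, 20 or 50 μM, chosen to be at or below each enzyme's ATP Km. Stopped with phosphoric acid, spotted onto P81 filters. Result expressed as residual kinase activity.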

[3] = molecular target: Serine/threonine-protein kinase Nek6 (Homo sapiens) (UniProt Q9HC98); assay: Inhibition of recombinant NEK6 (unknown origin) assessed as residual activity using [gamma-33P]ATP as substrate at 1 uM; outline: as §1
[4] = molecular target: Phosphorylase kinase (Homo sapiens) (UniProt P15735+P46020+P46019+Q93100+Q16816); assay: Inhibition of recombinant PHK (unknown origin) assessed as residual activity using [gamma-33P]ATP as substrate at 1 uM; format: protein-complex assay; outline: as §1
[5] = molecular target: Receptor tyrosine-protein kinase erbB-4 (Homo sapiens) (UniProt Q15303); assay: Inhibition of recombinant HER4 (unknown origin) assessed as residual activity using [gamma-33P]ATP as substrate at 1 uM
Sequence of Receptor tyrosine-protein kinase erbB-4 (Homo sapiens) (Q15303 whole entry): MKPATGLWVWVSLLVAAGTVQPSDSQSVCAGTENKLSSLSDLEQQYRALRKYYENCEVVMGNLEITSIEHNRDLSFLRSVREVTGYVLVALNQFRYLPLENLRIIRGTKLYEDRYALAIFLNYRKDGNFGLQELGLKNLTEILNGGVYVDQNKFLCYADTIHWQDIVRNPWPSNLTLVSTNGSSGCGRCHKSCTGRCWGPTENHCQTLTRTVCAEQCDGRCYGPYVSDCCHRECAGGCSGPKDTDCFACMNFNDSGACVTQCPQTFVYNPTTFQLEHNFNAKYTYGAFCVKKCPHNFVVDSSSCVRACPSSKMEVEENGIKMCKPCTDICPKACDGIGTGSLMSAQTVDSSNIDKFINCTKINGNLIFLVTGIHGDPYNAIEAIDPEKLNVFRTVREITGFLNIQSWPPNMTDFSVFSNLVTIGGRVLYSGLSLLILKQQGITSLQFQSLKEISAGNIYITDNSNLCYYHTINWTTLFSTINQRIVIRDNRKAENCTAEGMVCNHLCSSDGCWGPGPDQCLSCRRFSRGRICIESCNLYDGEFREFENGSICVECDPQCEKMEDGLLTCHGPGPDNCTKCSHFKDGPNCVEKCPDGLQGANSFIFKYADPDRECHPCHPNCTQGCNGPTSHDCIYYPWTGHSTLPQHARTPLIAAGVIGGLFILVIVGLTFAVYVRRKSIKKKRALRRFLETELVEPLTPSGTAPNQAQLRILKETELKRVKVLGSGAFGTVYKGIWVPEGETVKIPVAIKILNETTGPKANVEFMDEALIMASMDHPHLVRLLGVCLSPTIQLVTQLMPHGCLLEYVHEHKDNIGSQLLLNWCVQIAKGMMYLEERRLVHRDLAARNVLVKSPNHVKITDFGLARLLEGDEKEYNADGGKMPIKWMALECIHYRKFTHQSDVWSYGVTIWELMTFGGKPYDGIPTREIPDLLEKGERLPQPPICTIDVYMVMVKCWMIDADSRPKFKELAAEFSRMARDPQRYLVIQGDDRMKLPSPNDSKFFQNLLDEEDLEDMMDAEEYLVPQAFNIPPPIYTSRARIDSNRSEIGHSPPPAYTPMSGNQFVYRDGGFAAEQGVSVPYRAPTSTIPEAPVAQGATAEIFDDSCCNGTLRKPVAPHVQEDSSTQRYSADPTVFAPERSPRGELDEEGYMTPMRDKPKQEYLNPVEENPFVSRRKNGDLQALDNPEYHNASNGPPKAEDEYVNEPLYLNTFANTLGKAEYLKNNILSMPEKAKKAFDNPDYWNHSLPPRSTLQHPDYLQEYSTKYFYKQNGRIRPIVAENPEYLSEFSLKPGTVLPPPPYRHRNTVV
Outline: (§2)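 Recombinant kinase panel screened at 1 µM in duplicate. Reactions started with [γ-33P]ATP (800 cpm/pmol) at 5, 20 or 50 µM, chosen to sit at or below each enzyme's ATP Km. Stopped with phosphoric acid and spotted onto P81 filters. Result given as residual kinase activity.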

[6] = molecular target: Mitogen-activated protein kinase 9 (Homo sapiens) (UniProt P45984); assay: Inhibition of recombinant JNK2 (unknown origin) assessed as residual activity using [gamma-33P]ATP as substrate at 1 uM; outline: as §1
Sequence of Mitogen-activated protein kinase 9 (Homo sapiens) (P45984 whole entry, looked up): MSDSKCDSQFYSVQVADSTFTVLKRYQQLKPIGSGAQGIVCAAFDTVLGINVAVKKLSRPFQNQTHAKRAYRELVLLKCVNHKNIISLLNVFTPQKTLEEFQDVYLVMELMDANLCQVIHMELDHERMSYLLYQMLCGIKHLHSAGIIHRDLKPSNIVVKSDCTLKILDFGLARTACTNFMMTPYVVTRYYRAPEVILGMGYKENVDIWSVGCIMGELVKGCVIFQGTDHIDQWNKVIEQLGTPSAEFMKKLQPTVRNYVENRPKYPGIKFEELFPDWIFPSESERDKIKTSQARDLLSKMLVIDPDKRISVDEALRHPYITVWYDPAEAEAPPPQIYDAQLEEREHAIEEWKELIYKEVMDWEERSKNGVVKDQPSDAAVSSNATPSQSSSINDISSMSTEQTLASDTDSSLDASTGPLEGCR

[7] = molecular target: Dual specificity protein kinase TTK (Homo sapiens) (UniProt P33981); assay: Inhibition of recombinant TTK (unknown origin) assessed as residual activity using [gamma-33P]ATP as substrate at 1 uM
Outline: (§3)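 Kinase panel screen with each compound at 1 µM, in duplicate. Reactions were started with [γ-33P]ATP (800 cpm/pmol) at 5, 20 or 50 µM, chosen per enzyme to be at or below its ATP Km. Reactions were stopped with phosphoric acid and spotted onto P81 filters. Results are given as residual kinase activity.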

[8] = molecular target: Serine/threonine-protein kinase PAK 2 (Homo sapiens) (UniProt Q13177); assay: Inhibition of recombinant PAK2 (unknown origin) assessed as residual activity using [gamma-33P]ATP as substrate at 1 uM; outline: as §1
[9] = molecular target: Serine/threonine-protein kinase PAK 5 (Homo sapiens) (UniProt Q9P286); assay: Inhibition of recombinant PAK5 (unknown origin) assessed as residual activity using [gamma-33P]ATP as substrate at 1 uM
[10] = molecular target: Homeodomain-interacting protein kinase 1 (Homo sapiens) (UniProt Q86Z02); assay: Inhibition of recombinant HIPK1 (unknown origin) assessed as residual activity using [gamma-33P]ATP as substrate at 1 uM; outline: as §2
Sequence of Homeodomain-interacting protein kinase 1 (Homo sapiens) (Q86Z02 whole entry, looked up): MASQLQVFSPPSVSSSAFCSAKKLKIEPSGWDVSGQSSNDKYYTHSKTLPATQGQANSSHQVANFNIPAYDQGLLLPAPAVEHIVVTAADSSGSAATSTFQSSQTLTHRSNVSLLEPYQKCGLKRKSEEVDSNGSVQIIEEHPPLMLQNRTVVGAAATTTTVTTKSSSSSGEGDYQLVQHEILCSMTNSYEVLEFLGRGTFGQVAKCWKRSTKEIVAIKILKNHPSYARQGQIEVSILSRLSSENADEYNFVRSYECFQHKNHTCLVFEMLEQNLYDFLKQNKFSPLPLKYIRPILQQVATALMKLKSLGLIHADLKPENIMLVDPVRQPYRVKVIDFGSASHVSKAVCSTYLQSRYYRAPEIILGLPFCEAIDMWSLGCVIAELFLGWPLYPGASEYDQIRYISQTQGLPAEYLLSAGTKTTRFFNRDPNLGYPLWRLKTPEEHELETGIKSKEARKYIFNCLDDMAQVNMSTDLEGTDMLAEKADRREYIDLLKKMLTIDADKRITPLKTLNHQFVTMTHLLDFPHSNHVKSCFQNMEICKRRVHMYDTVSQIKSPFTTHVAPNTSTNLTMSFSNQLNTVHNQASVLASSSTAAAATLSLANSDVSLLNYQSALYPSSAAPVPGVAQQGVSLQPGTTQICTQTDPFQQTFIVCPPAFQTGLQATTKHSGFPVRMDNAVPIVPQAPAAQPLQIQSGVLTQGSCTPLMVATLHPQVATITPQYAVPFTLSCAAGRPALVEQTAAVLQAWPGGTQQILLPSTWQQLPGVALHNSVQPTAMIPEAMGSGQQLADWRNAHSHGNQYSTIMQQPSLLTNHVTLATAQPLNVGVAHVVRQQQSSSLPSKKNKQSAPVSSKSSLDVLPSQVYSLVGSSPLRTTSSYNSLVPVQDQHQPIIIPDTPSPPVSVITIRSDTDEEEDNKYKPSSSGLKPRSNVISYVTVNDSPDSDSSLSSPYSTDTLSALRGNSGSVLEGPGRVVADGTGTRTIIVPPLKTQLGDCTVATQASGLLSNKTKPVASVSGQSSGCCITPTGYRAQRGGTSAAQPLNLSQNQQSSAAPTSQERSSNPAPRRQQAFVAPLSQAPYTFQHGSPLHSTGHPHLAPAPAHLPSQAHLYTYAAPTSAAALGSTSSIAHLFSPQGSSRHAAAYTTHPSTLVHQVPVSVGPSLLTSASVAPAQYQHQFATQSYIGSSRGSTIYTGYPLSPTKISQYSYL

[11] = molecular target: Insulin-like growth factor 1 receptor (Homo sapiens) (UniProt P08069); assay: Inhibition of recombinant IGF-1R (unknown origin) assessed as residual activity using [gamma-33P]ATP as substrate at 1 uM; outline: as §2
[12] = molecular target: Cyclin-dependent kinase 2/cyclin E1 (Homo sapiens, UniProt P24941); assay: Inhibition of recombinant CDK2/cyclin E (unknown origin) using histone H1 as substrate in presence of [gamma-33P]ATP; format: protein-complex assay
[13] = molecular target: Mitogen-activated protein kinase kinase kinase 1 (Homo sapiens) (UniProt Q13233); assay: Inhibition of recombinant MEKK1 (unknown origin) assessed as residual activity using [gamma-33P]ATP as substrate at 1 uM; outline: as §1
Sequence of Mitogen-activated protein kinase kinase kinase 1 (Homo sapiens) (Q13233 whole entry): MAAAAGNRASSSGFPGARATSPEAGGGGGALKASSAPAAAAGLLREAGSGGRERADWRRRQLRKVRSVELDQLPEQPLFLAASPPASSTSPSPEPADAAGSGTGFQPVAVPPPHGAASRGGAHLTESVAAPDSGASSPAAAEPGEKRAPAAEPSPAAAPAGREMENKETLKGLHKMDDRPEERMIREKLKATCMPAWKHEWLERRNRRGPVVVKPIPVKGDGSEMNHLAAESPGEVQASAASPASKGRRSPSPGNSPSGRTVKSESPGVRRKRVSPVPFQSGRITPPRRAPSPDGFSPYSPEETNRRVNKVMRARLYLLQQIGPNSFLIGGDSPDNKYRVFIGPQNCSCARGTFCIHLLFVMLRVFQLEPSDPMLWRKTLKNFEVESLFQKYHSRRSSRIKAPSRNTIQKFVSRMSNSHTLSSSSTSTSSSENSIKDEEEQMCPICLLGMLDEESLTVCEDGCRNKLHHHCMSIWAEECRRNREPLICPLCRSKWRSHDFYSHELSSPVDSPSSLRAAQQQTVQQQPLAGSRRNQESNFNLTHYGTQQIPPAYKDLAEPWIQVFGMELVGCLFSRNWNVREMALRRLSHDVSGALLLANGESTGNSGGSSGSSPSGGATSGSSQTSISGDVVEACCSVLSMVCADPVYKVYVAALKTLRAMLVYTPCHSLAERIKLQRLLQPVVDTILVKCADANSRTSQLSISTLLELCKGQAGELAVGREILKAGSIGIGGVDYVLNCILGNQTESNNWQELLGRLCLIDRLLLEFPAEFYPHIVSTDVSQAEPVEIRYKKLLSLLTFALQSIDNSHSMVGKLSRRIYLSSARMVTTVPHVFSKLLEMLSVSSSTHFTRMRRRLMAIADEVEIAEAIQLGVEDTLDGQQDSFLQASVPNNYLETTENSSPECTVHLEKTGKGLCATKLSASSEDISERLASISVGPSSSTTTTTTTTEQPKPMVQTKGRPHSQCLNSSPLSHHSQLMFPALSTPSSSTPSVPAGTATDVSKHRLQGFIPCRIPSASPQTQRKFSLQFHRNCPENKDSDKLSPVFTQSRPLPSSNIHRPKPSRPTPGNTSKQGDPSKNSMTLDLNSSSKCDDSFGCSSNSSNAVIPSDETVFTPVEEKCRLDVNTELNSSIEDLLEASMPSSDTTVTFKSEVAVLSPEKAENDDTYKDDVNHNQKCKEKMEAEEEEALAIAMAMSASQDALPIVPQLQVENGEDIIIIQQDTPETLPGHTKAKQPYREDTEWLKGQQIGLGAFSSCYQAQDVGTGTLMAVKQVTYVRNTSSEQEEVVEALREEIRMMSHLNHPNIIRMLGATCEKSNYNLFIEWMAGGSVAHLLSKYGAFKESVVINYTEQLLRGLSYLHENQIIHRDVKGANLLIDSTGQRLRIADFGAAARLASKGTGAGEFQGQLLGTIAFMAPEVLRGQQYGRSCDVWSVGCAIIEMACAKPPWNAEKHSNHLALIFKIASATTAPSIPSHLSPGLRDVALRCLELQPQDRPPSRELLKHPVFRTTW

[14] = molecular target: SRSF protein kinase 1 (Homo sapiens) (UniProt Q96SB4); assay: Inhibition of recombinant SRPK1 (unknown origin) assessed as residual activity using [gamma-33P]ATP as substrate at 1 uM; outline: as §3
[15] = molecular target: Ribosomal protein S6 kinase beta-1 (Homo sapiens) (UniProt P23443); assay: Inhibition of recombinant S6K1 (unknown origin) assessed as residual activity using [gamma-33P]ATP as substrate at 1 uM; outline: as §3
[16] = molecular target: Inhibitor of nuclear factor kappa-B kinase subunit epsilon (Homo sapiens) (UniProt Q14164); assay: Inhibition of recombinant IKKepsilon (unknown origin) assessed as residual activity using [gamma-33P]ATP as substrate at 1 uM; outline: as §2
[17] = molecular target: Tyrosine-protein kinase CSK (Homo sapiens) (UniProt P41240); assay: Inhibition of recombinant CSK (unknown origin) assessed as residual activity using [gamma-33P]ATP as substrate at 1 uM; outline: as §2
[18] = molecular target: Protein kinase C alpha type (Homo sapiens) (UniProt P17252); assay: Inhibition of recombinant PKCalpha (unknown origin) assessed as residual activity using [gamma-33P]ATP as substrate at 1 uM; outline: as §1
[19] = molecular target: Serine/threonine-protein kinase BRSK2 (Homo sapiens) (UniProt Q8IWQ3); assay: Inhibition of recombinant BRSK2 (unknown origin) assessed as residual activity using [gamma-33P]ATP as substrate at 1 uM; outline: as §2
[20] = molecular target: Dual specificity mitogen-activated protein kinase kinase 6 (Homo sapiens) (UniProt P52564); assay: Inhibition of recombinant MKK6 (unknown origin) assessed as residual activity using [gamma-33P]ATP as substrate at 1 uM; outline: as §1
[21] = molecular target: Serine/threonine-protein kinase BRSK1 (Homo sapiens) (UniProt Q8TDC3); assay: Inhibition of recombinant BRSK1 (unknown origin) assessed as residual activity using [gamma-33P]ATP as substrate at 1 uM; outline: as §2
[22] = molecular target: Serine/threonine-protein kinase PAK 6 (Homo sapiens) (UniProt Q9NQU5); assay: Inhibition of recombinant PAK6 (unknown origin) assessed as residual activity using [gamma-33P]ATP as substrate at 1 uM; outline: as §1
[23] = molecular target: Cyclin-dependent kinase 1/cyclin B1 (Homo sapiens) (UniProt P06493+P14635); assay: Ratio of roscovitine IC50 to compound IC50 for recombinant CDK1/cyclin B (unknown origin); format: protein-complex assay
[24] = molecular target: Cyclin-dependent kinase 2/cyclin E1 (Homo sapiens) (UniProt P24864+P24941); assay: Ratio of roscovitine IC50 to compound IC50 for recombinant CDK2/cyclin E (unknown origin); format: protein-complex assay
[25] = test system: MCF7; assay: Ratio of roscovitine IC50 to compound IC50 for human MCF7 cells after 72 hrs by calcien AM dye based fluorescence analysis; format: functional

Compound	IC50 [1] [nM]	Activity [2] [%]	Activity [3] [%]	Activity [4] [%]	Activity [5] [%]	Activity [6] [%]	Activity [7] [%]	Activity [8] [%]	Activity [9] [%]	Activity [10] [%]	Activity [11] [%]	IC50 [12] [nM]	Activity [13] [%]	Activity [14] [%]	Activity [15] [%]	Activity [16] [%]	Activity [17] [%]	Activity [18] [%]	Activity [19] [%]	Activity [20] [%]	further results
CC[C@H](CO)Nc1nc(NC(=N)N)c2ncn(C(C)C)c2n1	2100	27	95	14	27	85	40	45	18	15	10	140	91	22	49	66	58	71	77	72	Activity [21]: 44%; Activity [22]: 26%
CC[C@@H](CO)Nc1nc(NC(=N)N)c2ncn(C(C)C)c2n1	900	19	85	12	29	73	32	38	15	11	5	37	96	14	36	52	59	68	67	88	Ratio IC50 [23]: 2.7; Ratio IC50 [24]: 4.6; Activity [21]: 45%; Activity [22]: 17%; Ratio IC50 [25]: >10

From ChEMBL document CHEMBL2331324, “Synthesis and biological evaluation of guanidino analogues of roscovitine” (Eur J Med Chem, 2013)
